In ChEMBL document CHEMBL1139952, “Cytotoxic Mannich bases of 6-(3-aryl-2-propenoyl)-2(3H)-benzoxazolones” (Eur J Med Chem, 2007):
Active and inactive are the calls of the source. The calls are words filed in the database; no cut-off is given here.

What was measured:
Assay type in all cases: functional, cell-based
BV-173 [1] = test: Cytotoxicity against human BV173 cells after 72 hrs by MTT assay; conditions: BV-173, 72 h
In short: (§1)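 Suspension cultures (BV-173 pre-B-cell leukemia or K-562 chronic myeloid leukemia, from DSMZ) kept in log phase in RPMI-1640 with 10% FBS and 2 mM L-glutamine, 37 °C, humidified 5% CO2. Compounds dissolved in DMSO and diluted in RPMI-1640, final DMSO at most 0.5%. Exposure 72 h, MTT-dye reduction read-out. Six wells per concentration, experiments in triplicate, IC50 from concentration-response fits.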

K562 = test: Cytotoxicity against human K562 cells after 72 hrs by MTT assay; conditions: K562, 72 h; in short: as §1
BV-173 [2] = test: Induction of apoptosis in BV173 cells assessed as DNA fragmentation at 2.5 uM after 24hrs; conditions: Homo sapiens
In short: (§2)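 Apoptosis assay: exponentially growing BV-173 cells, 1 × 10⁶, exposed 24 h to compound or etoposide, with solvent-treated cells as controls. DNA was extracted from the cytosolic fraction and examined for fragmentation as laddering beside a DNA-laddering marker.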

BV-173 [3] = test: Induction of apoptosis in BV173 cells assessed as DNA fragmentation at 0.25 uM after 24hrs; conditions: Homo sapiens, 2.5 uM, in the assay text read “2.5 uM” for “0.25 uM”; in short: as §2

`COc1ccc(/C=C/C(=O)c2ccc3[nH]c(=O)oc3c2)cc1` was tested, and the IC50 (BV-173 [1]) was 9.2 µM.

In the case of `COc1ccc(/C=C/C(=O)c2ccc3c(c2)oc(=O)n3CN2CCN(c3ccccc3OC)CC2)cc1`, the IC50 (K562) is reported as 12.4 µM, the IC50 (BV-173 [1]) is reported as 5.4 µM and the Activity (BV-173 [2]) is reported as “Active”.

`COc1ccc(/C=C/C(=O)c2ccc3c(c2)oc(=O)n3CN(C)C)cc1` showed an IC50 (BV-173 [1]) of 17.7 µM.

With `CN(C)Cn1c(=O)oc2cc(C(=O)/C=C/c3ccccc3)ccc21` the IC50 (K562) was 27.2 µM and the IC50 (BV-173 [1]) was 6.6 µM.

`COc1ccc(/C=C/C(=O)c2ccc3c(c2)oc(=O)n3CN2CCOCC2)cc1` showed an IC50 (K562) of 22.7 µM and an IC50 (BV-173 [1]) of 4.7 µM.

With `COc1ccccc1N1CCN(Cn2c(=O)oc3cc(C(=O)/C=C/c4ccccc4)ccc32)CC1` the IC50 (K562) was 30.1 µM and the IC50 (BV-173 [1]) was 9.2 µM.

In the case of `COc1cc([C@@H]2c3cc4c(cc3[C@@H](O[C@@H]3O[C@@H]5CO[C@@H](C)O[C@H]5[C@H](O)[C@H]3O)[C@H]3COC(=O)[C@H]23)OCO4)cc(OC)c1O` [ETOPOSIDE], the IC50 (K562) is reported as 3.1 µM, the IC50 (BV-173 [1]) is reported as 0.9 µM and the Activity (BV-173 [3]) is reported as “Active”.

In the case of `O=C(/C=C/c1ccccc1)c1ccc2c(c1)oc(=O)n2CN1CCCCC1`, the IC50 (K562) is reported as 38.3 µM and the IC50 (BV-173 [1]) is reported as 8.2 µM.

In the case of `COc1ccc(/C=C/C(=O)c2ccc3c(c2)oc(=O)n3CN2CCN(Cc3ccccc3)CC2)cc1`, the IC50 (K562) is reported as 24.2 µM and the IC50 (BV-173 [1]) is reported as 6.2 µM.

`O=C(/C=C/c1ccccc1)c1ccc2[nH]c(=O)oc2c1` was tested, and the IC50 (BV-173 [1]) was 18.4 µM.

With `COc1ccc(/C=C/C(=O)c2ccc3c(c2)oc(=O)n3CN2CCSCC2)cc1` the IC50 (K562) was 21.2 µM, the IC50 (BV-173 [1]) was 6.1 µM and the Activity (BV-173 [2]) was “Active”.

`COc1ccc(/C=C/C(=O)c2ccc3c(c2)oc(=O)n3CN2CCCCC2)cc1` gave an IC50 (BV-173 [1]) of 15.3 µM.

`O=C(/C=C/c1ccccc1)c1ccc2c(c1)oc(=O)n2CN1CCN(Cc2ccccc2)CC1` gave an IC50 (K562) of 29.5 µM and an IC50 (BV-173 [1]) of 9.4 µM.

With `O=C(/C=C/c1ccccc1)c1ccc2c(c1)oc(=O)n2CN1CCSCC1` the IC50 (K562) was 42.2 µM and the IC50 (BV-173 [1]) was 7.9 µM.

In the case of `O=C(/C=C/c1ccccc1)c1ccc2c(c1)oc(=O)n2CN1CCOCC1`, the IC50 (K562) is reported as 31.7 µM and the IC50 (BV-173 [1]) is reported as 7.4 µM.
